Assay results published in ChEMBL document CHEMBL4152190, “Microwave-assisted one-pot synthesis of new phenanthrene fused-tetrahydrodibenzo-acridinones as potential cytotoxic and apoptosis inducing agents” (Eur J Med Chem, 2018).

How the values were obtained:
PC-3 = test: Cytotoxicity against human PC3 cells after 48 hrs by MTT assay; type: functional, cell-based; details: PC-3, 48 h
In short: (§1)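 ATCC lines grown in DMEM or RPMI with 10% FBS and antibiotic-antimycotic, 37 °C, 5% CO2. Seeded at 3×10^4 cells/well, 24 h before dosing with vehicle (DMSO) controls. […] Cisplatin as reference.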

HEK-293T = test: Cytotoxicity against human HEK293T cells after 48 hrs by MTT assay; type: cell-based; in short: as §1
HeLa = test: Cytotoxicity against human HeLa cells after 48 hrs by MTT assay; type: functional, cell-based; in short: as §1
HT-1080 = test: Cytotoxicity against human HT1080 cells after 48 hrs by MTT assay; type: functional, cell-based; details: HT-1080, 48 h; in short: as §1
SK-OV-3 = test: Cytotoxicity against human SKOV3 cells after 48 hrs by MTT assay; type: functional, cell-based; details: SK-OV-3, 48 h; in short: as §1

## COc1cc2c3c(c4cc(OC)c(OC)cc4c2cc1OC)C(c1ccc(C(C)C)cc1)C1=C(CCCC1=O)N3 (stereo not given)
PC-3
  IC50: 5.67 µM
HEK-293T
  IC50: 41.5 µM
HeLa
  IC50: 13.6 µM
HT-1080
  IC50: 11.7 µM
SK-OV-3
  IC50: 4.81 µM

## COc1cc2c3c(c4cc(OC)c(OC)cc4c2cc1OC)C(c1ccc(Cl)cc1)C1=C(CC(C)(C)CC1=O)N3 (stereo not given)
PC-3
  IC50: > 50 µM
HEK-293T
  IC50: > 50 µM
HeLa
  IC50: 38.8 µM
HT-1080
  IC50: 30.1 µM
SK-OV-3
  IC50: 15.9 µM

## COc1ccc(C2C3=C(CCCC3=O)Nc3c2c2cc(OC)c(OC)cc2c2cc(OC)c(OC)cc32)cc1 (stereo not given)
PC-3
  IC50: 5.79 µM
HEK-293T
  IC50: 28.3 µM
HeLa
  IC50: 2.62 µM
HT-1080
  IC50: 2.62 µM
SK-OV-3
  IC50: 0.61 µM

## COc1cc2c3c(c4cc(OC)c(OC)cc4c2cc1OC)C(c1sccc1C)C1=C(CC(C)(C)CC1=O)N3 (stereo not given)
PC-3
  IC50: 21.6 µM
HEK-293T
  IC50: 33.5 µM
HeLa
  IC50: 3.7 µM
HT-1080
  IC50: 8.85 µM
SK-OV-3
  IC50: 2.89 µM

## COc1cc2c3c(c4cc(OC)c(OC)cc4c2cc1OC)C(c1ccc(C)cc1)C1=C(CCCC1=O)N3 (stereo not given)
PC-3
  IC50: 7.17 µM
HEK-293T
  IC50: 38.9 µM
HeLa
  IC50: 4.79 µM
HT-1080
  IC50: 5.63 µM
SK-OV-3
  IC50: 1.62 µM

## COc1ccc(C2C3=C(CCCC3=O)Nc3c2c2cc(OC)c(OC)cc2c2cc(OC)c(OC)cc32)cc1OC (stereo not given)
PC-3
  IC50: > 50 µM
HEK-293T
  IC50: > 50 µM
HeLa
  IC50: > 50 µM
HT-1080
  IC50: 25.7 µM
SK-OV-3
  IC50: 11.5 µM

## COc1cc2c3c(c4cc(OC)c(OC)cc4c2cc1OC)C(c1ccc2c(c1)OCO2)C1=C(CC(C)(C)CC1=O)N3 (stereo not given)
PC-3
  IC50: 7.7 µM
HEK-293T
  IC50: 24.6 µM
HeLa
  IC50: 1.35 µM
HT-1080
  IC50: 4.32 µM
SK-OV-3
  IC50: 4.66 µM

## COc1cc2c3c(c4cc(OC)c(OC)cc4c2cc1OC)C(c1cccs1)C1=C(CC(C)(C)CC1=O)N3 (stereo not given)
PC-3
  IC50: 7.1 µM
HEK-293T
  IC50: 18.9 µM
HeLa
  IC50: 2.28 µM
HT-1080
  IC50: 5.87 µM
SK-OV-3
  IC50: 1.6 µM

## COc1ccc(C2C3=C(CC(C)(C)CC3=O)Nc3c2c2cc(OC)c(OC)cc2c2cc(OC)c(OC)cc32)cc1OC (stereo not given)
PC-3
  IC50: 17.6 µM
HEK-293T
  IC50: 43.5 µM
HeLa
  IC50: 28.1 µM
HT-1080
  IC50: 21.3 µM
SK-OV-3
  IC50: 13.7 µM
